Source: paper PMC4531836 (Molecular imaging and biology : MIB : the official …, 2015)
Where “and” joins values, the source holds several entries; their conditions need not be identical. Identical values can stand only once. Entries after “also recorded” stand apart in the source; their conditions may differ.

Assays:
Format in all cases: in vivo, human
[1] = Blood and plasma activity, plasma metabolites, urinary excretion
Method in brief: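 Prostate cancer patients received about 320.6 MBq by slow IV push. Venous blood was drawn from the contralateral arm after PET2, PET4 and PET5, and 0.5 ml aliquots of blood and plasma were well-counted. Urine voided after PET4 and PET5 (about 110 and 160 min) was counted. For metabolites, plasma was acetonitrile-precipitated, spiked with unlabelled reference, and run on C18 radio-HPLC in 10% acetonitrile/90% triethylammonium phosphate pH 3.2 at 2 ml/min.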

[2] = Radiation dosimetry
Method in brief: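 Four patients were analysed. Organ VOIs were drawn on longitudinal PET scans. Time-activity data were integrated by fitted single- or double-exponential functions, or numerically with single-exponential extrapolation. Residence times were scaled from CT-derived patient organ masses to reference masses. Absorbed doses used the MIRD S-value schema in OLINDA/EXM. The bladder model assumed 1.5 h voiding, and lens dose was taken as the photon dose to brain.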

[3] = tested on: prostate cancer; experiment: PET/CT tumor uptake
Method in brief: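 Sequential PET/CT ran from injection (PET1–PET4), with PET5 at 120 min. Tumour sites were foci at PET5 with uptake above surrounding soft tissue or blood pool. SUVmax was normalised to lean body mass for up to five hottest lesions per patient, using automatic VOIs at 50% activity threshold. Tumour-to-reference ratio was lesion SUVmax over SUVmean of liver, blood pool or muscle.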

[4] = Safety / adverse events in patients with prostate cancer; conditions: nine patients
Method in brief: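 Nine patients received about 320.6 MBq IV after 4–6 h fasting. Vital signs and ECG were recorded before dosing, with pulse oximetry during scanning. Within 2 weeks before and after, they had history, examination, CBC with differential, metabolic panel (BUN, creatinine, alkaline phosphatase, bilirubin, transaminases) and ECG. Follow-up visit or contact came within 30 days. Events were graded by NCI CTCAE.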

[5] = PET biodistribution in patients; conditions: visual
Method in brief: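 Patients fasted 4–6 h, then received about 320.6 MBq IV (specific activity 107.2 MBq/nmol). Mid-thigh-to-vertex 3D PET/CT with CT attenuation correction followed. Four sequential scans began at injection, at 1, 2, 4 and 4 min per bed. A fifth scan (4 min/bed) ran at 120 min. Two non-blinded nuclear-medicine readers reviewed images visually.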

With `O=C(O)CCC(NC(=O)NC(CCCCNC(=O)c1ccc([18F])nc1)C(=O)O)C(=O)O` (stereo not drawn) [[^18F]DCFPyL, 2-(3-(1-carboxy-5-[(6-[^18F]fluoro-pyridine-3-carbonyl)-amino]-pentyl)-ureido)-pentanedioic acid] the Red cell binding ([1]; 86 and 137 min post-injection) was “non-detectable”, the Red cell binding ([1]; 20 min post-injection) was “negligible” and the “Average urinary excretion of the radiotracer” value ([1]; by 2 h post-injection) was 11%. For the same molecule, the “Urinary excretion of the radiotracer, range” value ([1]; by 2 h post-injection) was 6–15%, the “Average urinary excretion of the radiotracer” value ([1]; by 3 h post-injection) was 16% and the “Urinary excretion of the radiotracer, range” value ([1]; by 3 h post-injection) was 8–21%. For the same molecule, the “Radiotracer metabolites in plasma (radio-HPLC)” value ([1]; three patients, up to 173 min post-injection) was “all plasma activities were in the form of unmetabolized radioligand; also recorded: no metabolism”, the Absorbed dose ([2]; Adrenals) was 3.11E-02 mGy/MBq and the Res. time ([2]; Adrenals) was 3.16E-04 (Bq-h)/Bq. For the same molecule, the Res. time ([2]; Bone marrow (spine)) was 5.52E-02 (Bq-h)/Bq, the Absorbed dose ([2]; Brain) was 2.19E-03 mGy/MBq and the Res. time ([2]; Brain) was 4.74E-03 (Bq-h)/Bq. The Absorbed dose ([2]; Breasts) was 4.57E-03 mGy/MBq, the Res. time ([2]; Gallbladder) was 1.18E-03 (Bq-h)/Bq and the Absorbed dose ([2]; Gallbladder wall) was 1.44E-02 mGy/MBq. The Res. time ([2]; Heart) was 1.98E-02 (Bq-h)/Bq, the Absorbed dose ([2]; Heart wall) was 1.29E-02 mGy/MBq and the Res. time ([2]; Heart wall) was 6.24E-03 (Bq-h)/Bq. The Absorbed dose ([2]; Kidneys) was 0.0945 mGy/MBq and 9.45E-02 mGy/MBq, the Res. time ([2]; Kidneys) was 2.17E-01 (Bq-h)/Bq and the Res. time ([2]; LLI) was 4.06E-03 (Bq-h)/Bq. The Absorbed dose ([2]; LLI wall) was 1.05E-02 mGy/MBq, the Absorbed dose ([2]; Lacrimal glands) was 3.50E-02 mGy/MBq and the Res. time ([2]; Lacrimal glands) was 3.86E-04 (Bq-h)/Bq. For the same molecule, the Absorbed dose ([2]; Lens) was 1.25E-03 mGy/MBq, the Res. time ([2]; Lens) was 4.32E-06 (Bq-h)/Bq and the Absorbed dose ([2]; Liver) was 0.0380 mGy/MBq and 3.80E-02 mGy/MBq. For the same molecule, the Res. time ([2]; Liver) was 2.60E-01 (Bq-h)/Bq, the Absorbed dose ([2]; Lungs) was 1.08E-02 mGy/MBq and the Res. time ([2]; Lungs) was 3.70E-02 (Bq-h)/Bq. For the same molecule, the Absorbed dose ([2]; Muscle) was 6.32E-03 mGy/MBq, the Res. time ([2]; Muscle) was 3.07E-01 (Bq-h)/Bq and the Absorbed dose ([2]; Osteogenic cells) was 9.58E-03 mGy/MBq. The Absorbed dose ([2]; Ovaries (hypothetical, all-male cohort)) was 8.89E-03 mGy/MBq, the Absorbed dose ([2]; Pancreas) was 2.44E-02 mGy/MBq and the Res. time ([2]; Pancreas) was 3.05E-03 (Bq-h)/Bq. The Absorbed dose ([2]; Parotid glands) was 2.68E-02 mGy/MBq, the Res. time ([2]; Parotid glands) was 1.19E-02 (Bq-h)/Bq and the Absorbed dose ([2]; Red marrow) was 0.01 mGy/MBq and 1.04E-02 mGy/MBq. The Res. time ([2]; Remainder of body) was 7.11E-01 (Bq-h)/Bq, the Absorbed dose ([2]; Skin) was 4.05E-03 mGy/MBq and the Absorbed dose ([2]; Small intestine) was 9.13E-03 mGy/MBq. For the same molecule, the Absorbed dose ([2]; Spleen) was 1.85E-02 mGy/MBq, the Res. time ([2]; Spleen) was 2.07E-02 (Bq-h)/Bq and the Res. time ([2]; Stomach) was 1.07E-02 (Bq-h)/Bq. For the same molecule, the Absorbed dose ([2]; Stomach wall) was 1.16E-02 mGy/MBq, the Absorbed dose ([2]; Submandibular glands) was 0.0387 mGy/MBq and 3.87E-02 mGy/MBq and the Res. time ([2]; Submandibular glands) was 6.95E-03 (Bq-h)/Bq. The Absorbed dose ([2]; Testes) was 1.01E-02 mGy/MBq, the Res. time ([2]; Testes) was 1.76E-03 (Bq-h)/Bq and the Absorbed dose ([2]; Thymus) was 5.56E-03 mGy/MBq. The Absorbed dose ([2]; Thyroid) was 8.56E-03 mGy/MBq, the Res. time ([2]; Thyroid) was 2.34E-04 (Bq-h)/Bq and the Res. time ([2]; Total body) was 1.96E+00 (Bq-h)/Bq. The Res. time ([2]; ULI) was 2.20E-02 (Bq-h)/Bq, the Absorbed dose ([2]; ULI wall) was 1.67E-02 mGy/MBq and the Res. time ([2]; Urinary bladder contents) was 2.60E-01 (Bq-h)/Bq. For the same molecule, the Absorbed dose ([2]; Urinary bladder wall, voiding interval 1.5 h) was 0.0864 mGy/MBq and 8.64E-02 mGy/MBq, the Absorbed dose ([2]; Uterus (hypothetical, all-male cohort)) was 1.15E-02 mGy/MBq and the Effective dose ([2]; four patients, OLINDA/EXM) was 0.0165 mSv/MBq. The “Radiation dose in the whole body and radiosensitive organs” value ([2]; whole body, red marrow, gonads, breasts) was at most 0.01 mGy/MBq, the “SUVmax, individual lesions” value ([3]; PET4 and PET5, approximately 1 and 2 h post-radiotracer injection) was “greater than 100” and the “SUVmax, highest uptake at a site of primary disease” value ([3]; PET5 (120 min post-injection)) was 71.6. For the same molecule, the “SUVmax, most avid bone lesions” value ([3]; PET5 (120 min post-injection)) was 102.0, the “SUVmax, most avid lymph node lesion” value ([3]; PET5 (120 min post-injection)) was 100.3 and the “SUVmax in putative sites of prostate cancer (highest, some lesions)” value ([3]; SUVmax normalized to lean body mass) was over 100. For the same molecule, the “Radiotracer-related adverse events with monitored heart rate or blood pressure” value [4] was “no radiotracer-related adverse events”, the Adverse events ([4]; IV bolus average 320.6 MBq) was “No major radiotracer-specific adverse events; also recorded: safe to administer” and the “Radiotracer uptake in the brain” value [5] was “No radiotracer uptake”.
